Data from ChEMBL document CHEMBL1150363, “Synthesis, ligand-receptor modeling studies and pharmacological evaluation of novel 4-modified-2-aryl-1,2,4-triazolo[4,3-a]quinoxalin-1-one derivatives as potent and selective human A3 adenosine receptor antagonists” (Bioorg Med Chem, 2008).
The source made the active and inactive calls. The rule behind the calls is not given here.

Key:
[1] = species on record: Bos taurus; experiment: Displacement of [3H]CGS21680 from adenosine A2A receptor in bovine brain membrane at 10 uM; assay type: cell membranes
Method in brief: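 Bovine striatal membranes, [3H]CGS 21680 (Kd 14 nM). Five displacer concentrations in triplicate, non-linear regression IC50, Cheng-Prusoff Ki, four assays. Single-point data are % inhibition at 10 µM.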

[2] = species on record: Rattus norvegicus; experiment: Effect on fEPSP amplitude under normoxic condition in Wistar rat cerebral ischemia model treated after 5 mins of oxygen and glucose deprivation; assay type: functional
Method in brief: (§1)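 Rat hippocampal slices, CA1 stratum radiatum fEPSP evoked by 80 µs, 0.066 Hz pulses at 30–32 °C. Drug (10 nM) given 15 min before, during and 5 min after 7-min OGD (glucose-free aCSF, 95% N2–5% CO2). Amplitude expressed as % of baseline, with recovery assessed after reperfusion in oxygenated glucose aCSF. Means ± SEM.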

[3] = target: T1, Adenosine receptor A3 (Homo sapiens, UniProt P0DMS8); experiment: Displacement of [125I]AB-MECA from human cloned adenosine A3 receptor expressed in CHO cells; assay type: cell-based
T1 sequence (P0DMS8 whole entry): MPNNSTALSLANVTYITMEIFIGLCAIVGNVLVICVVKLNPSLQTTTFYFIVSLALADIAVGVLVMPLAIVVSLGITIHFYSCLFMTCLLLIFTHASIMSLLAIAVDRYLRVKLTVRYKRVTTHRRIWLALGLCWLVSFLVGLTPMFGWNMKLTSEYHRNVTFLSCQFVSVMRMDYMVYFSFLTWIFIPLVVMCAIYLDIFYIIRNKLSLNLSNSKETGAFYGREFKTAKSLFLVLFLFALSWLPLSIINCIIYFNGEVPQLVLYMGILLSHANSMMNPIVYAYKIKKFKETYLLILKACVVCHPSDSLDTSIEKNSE
Method in brief: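 CHO cells stably expressing hA3. IC50 by non-linear regression over five displacer concentrations in triplicate, converted to Ki by Cheng-Prusoff. Ki values are means of four assays.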

[4] = species on record: Rattus norvegicus; experiment: Effect on fEPSP amplitude under normoxic condition in Wistar rat cerebral ischemia model treated before 15 mins of oxygen and glucose deprivation; assay type: functional; method in brief: as §1
[5] = target: T2, Adenosine receptor A1 (Rattus norvegicus, UniProt P25099); experiment: Displacement of [3H]DPCPX from adenosine A1 receptor in Wistar rat cerebral cortex; assay type: tissue-based
T2 sequence (P25099 whole entry): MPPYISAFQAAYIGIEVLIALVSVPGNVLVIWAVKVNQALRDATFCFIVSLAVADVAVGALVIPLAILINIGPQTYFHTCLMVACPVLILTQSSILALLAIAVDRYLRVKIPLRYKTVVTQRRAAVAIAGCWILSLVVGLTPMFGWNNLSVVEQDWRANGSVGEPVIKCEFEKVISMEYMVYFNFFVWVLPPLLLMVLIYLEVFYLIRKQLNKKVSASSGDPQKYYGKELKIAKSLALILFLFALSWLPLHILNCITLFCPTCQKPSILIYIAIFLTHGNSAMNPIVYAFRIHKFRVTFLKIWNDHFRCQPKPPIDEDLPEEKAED

[6] = species on record: Rattus norvegicus; experiment: Inhibition of fEPSP amplitude in Wistar rat cerebral ischemia model at 10 nM treated after 7 mins of oxygen and glucose deprivation; assay type: functional; method in brief: as §1
[7] = target: T1, Adenosine receptor A3; experiment: Antagonist activity at human […] expressed in CHO cells assessed as inhibition of NECA-induced cAMP accumulation; assay type: functional, cell-based
Method in brief: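 hA3-transfected CHO cells (~60,000/well, 48 h) preincubated 15 min at 37 °C with Ro 20-1724 (20 µM) and adenosine deaminase (1 U/mL). Compound (1 nM–10 µM, 15 min) added, then 100 nM NECA against 1 µM forskolin-stimulated cAMP. Stopped with 0.4 N HCl. cAMP measured by [3H]cAMP competitive binding-protein assay. Sigmoid non-linear regression; three separate experiments.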

[8] = target: Adenosine receptor A2a (Homo sapiens, UniProt P29274); experiment: Displacement of [125I]NECA from human adenosine A2A receptor expressed in CHO cells at 10uM; assay type: cell-based; settings: in the assay text read “[3H]NECA” for “[125I]NECA”
Method in brief: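 hA2A stably expressed in CHO cells. Radioligand [3H]NECA (Kd 30 nM). Percentage inhibition of specific binding measured at 10 µM.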

[9] = target: T3, Adenosine receptor A1 (Bos taurus, UniProt P28190); experiment: Displacement of [3H]DPCPX from adenosine A1 receptor in bovine brain membrane
T3 sequence (P28190 whole entry): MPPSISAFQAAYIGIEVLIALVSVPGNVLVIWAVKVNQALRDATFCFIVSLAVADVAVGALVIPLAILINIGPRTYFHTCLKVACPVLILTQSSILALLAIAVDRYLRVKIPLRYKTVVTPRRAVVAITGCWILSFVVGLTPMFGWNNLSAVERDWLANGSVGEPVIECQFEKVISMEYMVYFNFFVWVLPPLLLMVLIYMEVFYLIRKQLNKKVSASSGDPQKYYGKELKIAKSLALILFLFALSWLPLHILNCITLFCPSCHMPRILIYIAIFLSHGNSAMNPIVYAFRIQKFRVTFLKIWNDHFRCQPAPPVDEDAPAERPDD

[10] = species on record: Rattus norvegicus; experiment: Effect on fEPSP amplitude under normoxic condition in Wistar rat cerebral ischemia model treated during oxygen and glucose deprivation; assay type: functional; method in brief: as §1
[11] = species on record: Rattus norvegicus; experiment: Inhibition of anoxic depolarization in Wistar rat cerebral ischemia model at 10 nM treated after 7 mins of oxygen and glucose deprivation; assay type: functional
Method in brief: (§2)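 Rat hippocampal slices (400 µm), submerged and superfused with oxygenated aCSF at 30–32 °C. OGD made with glucose-free, N2-gassed aCSF for 7 or 30 min. Drug applied 15 min before, during and 5 min after OGD; 10 nM, with 0.5 nM–1 µM tested in 30-min runs. Anoxic depolarization recorded in CA1 as negative d.c. shift, with peak time from OGD onset. Means ± SEM; unpaired two-tailed t test.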

[12] = species on record: Rattus norvegicus; experiment: Effect on anoxic depolarization in Wistar rat cerebral ischemia model assessed as delay in appearance treated during oxygen and glucose deprivation; assay type: functional; method in brief: as §2
[13] = target: T4, Adenosine receptor A1 (Homo sapiens) (UniProt P30542); experiment: Displacement of [3H]DPCPX from human cloned adenosine A1 receptor expressed in CHO cells at 10 uM
T4 sequence (whole entry): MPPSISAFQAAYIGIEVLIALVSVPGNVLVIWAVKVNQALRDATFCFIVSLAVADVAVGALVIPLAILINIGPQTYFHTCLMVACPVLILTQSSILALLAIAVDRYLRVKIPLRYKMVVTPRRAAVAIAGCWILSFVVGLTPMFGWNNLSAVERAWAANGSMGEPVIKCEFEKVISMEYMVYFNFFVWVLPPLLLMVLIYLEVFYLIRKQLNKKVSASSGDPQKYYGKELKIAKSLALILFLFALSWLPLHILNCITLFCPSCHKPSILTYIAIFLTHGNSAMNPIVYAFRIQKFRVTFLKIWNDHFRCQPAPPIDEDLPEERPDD

[14] = target: T5, Adenosine receptor A3 (Rattus norvegicus) (UniProt P28647); experiment: Displacement of [3H](R)-PIA from adenosine A3 receptor in Wistar rat testis membrane at 1 uM; assay type: cell membranes
T5 sequence (whole entry): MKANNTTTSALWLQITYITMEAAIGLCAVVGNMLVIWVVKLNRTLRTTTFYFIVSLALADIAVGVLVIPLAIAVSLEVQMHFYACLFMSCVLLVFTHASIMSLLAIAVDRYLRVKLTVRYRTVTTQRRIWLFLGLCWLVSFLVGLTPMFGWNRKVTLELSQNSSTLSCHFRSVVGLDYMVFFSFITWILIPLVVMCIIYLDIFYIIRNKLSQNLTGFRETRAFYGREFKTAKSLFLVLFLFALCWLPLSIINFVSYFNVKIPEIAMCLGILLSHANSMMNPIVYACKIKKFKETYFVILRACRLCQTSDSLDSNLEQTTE
Method in brief: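 Wistar rat testis membranes (0.1–0.2 mg protein) with 4 nM [3H](R)-PIA in 50 mM Tris/HCl pH 7.4, 1 mM EDTA, 10 mM MgCl2, plus 150 nM DPCPX to block A1 sites. Nonspecific binding defined with 15 µM (R)-PIA. Filtration, then scintillation counting. Percent inhibition at 1 µM.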

[15] = species on record: Rattus norvegicus; experiment: Effect on anoxic depolarization in Wistar rat cerebral ischemia model assessed as delay in appearance treated before 15 mins of oxygen and glucose deprivation; assay type: functional; method in brief: as §2

Adenosine receptor A2a, sequence (P29274 whole entry): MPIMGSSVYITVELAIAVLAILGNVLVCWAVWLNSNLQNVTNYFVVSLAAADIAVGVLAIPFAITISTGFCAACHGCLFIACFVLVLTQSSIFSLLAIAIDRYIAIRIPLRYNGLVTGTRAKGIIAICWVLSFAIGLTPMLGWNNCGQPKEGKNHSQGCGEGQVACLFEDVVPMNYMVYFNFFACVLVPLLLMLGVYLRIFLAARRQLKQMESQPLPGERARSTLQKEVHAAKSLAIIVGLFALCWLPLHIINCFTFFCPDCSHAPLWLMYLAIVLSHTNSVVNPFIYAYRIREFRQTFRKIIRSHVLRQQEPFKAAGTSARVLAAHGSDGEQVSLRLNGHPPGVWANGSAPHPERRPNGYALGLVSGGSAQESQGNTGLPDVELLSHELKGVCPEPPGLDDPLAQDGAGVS

Activity [1]: 56%
Ki [3]: 5.5 nM
Ki [5]: 132 nM
EC50 [7]: 12 nM
Activity [8]: 32%
Ki [9]: 36 nM
Activity [13]: 36%
Activity [14]: 5%
Compound: CS(=O)(=O)N(c1nc2ccccc2n2c(=O)n(-c3ccccc3)nc12)S(C)(=O)=O
Activity [2]: inactive
Activity [4]: inactive
Activity [6]: Active
Activity [10]: inactive
Activity [11]: Active
Activity [12]: 9.3 min
Activity [15]: 9.3 min
